Activity calls are given as the source filed them. No cut-off for these calls is given here.
Assays:
[1] = target: T1, Renin (Homo sapiens, UniProt P00797); test: Inhibition of human recombinant renin
T1 sequence (P00797 whole entry): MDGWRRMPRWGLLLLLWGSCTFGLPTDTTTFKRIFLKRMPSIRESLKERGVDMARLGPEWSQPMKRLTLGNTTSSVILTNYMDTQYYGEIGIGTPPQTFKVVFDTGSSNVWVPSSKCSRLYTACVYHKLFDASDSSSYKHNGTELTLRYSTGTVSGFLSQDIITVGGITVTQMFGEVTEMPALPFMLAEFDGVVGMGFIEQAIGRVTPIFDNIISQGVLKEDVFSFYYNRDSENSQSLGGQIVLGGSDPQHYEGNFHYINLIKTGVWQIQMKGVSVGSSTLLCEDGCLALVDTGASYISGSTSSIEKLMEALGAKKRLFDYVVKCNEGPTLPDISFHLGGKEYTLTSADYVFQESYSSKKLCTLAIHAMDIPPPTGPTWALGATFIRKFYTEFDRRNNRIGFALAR

[2] = target: T1, Renin; test: Inhibition of human recombinant renin in presence of human plasma by competitive radioimmunoassay; assay type: cell-free
[3] = system: Rattus norvegicus; test: Antihypertensive activity in double transgenic rat model assessed as reduction in blood pressure at 60 mg/kg, po administered on day 2 and day 3 after vehicle treatment on day 1; assay type: functional, organism-based; parameters: dose 60 mg/kg
How it was run: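 Telemetered double transgenic rats carrying human angiotensinogen and human renin genes (n = 4). Vehicle given on day 1 with blood pressure monitored over 24 h. Oral gavage at 60 mg/kg at t = 24 h and 48 h, with blood pressure followed continuously by telemetry.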

[4] = Cmax in rat at 10 mg/kg, po and 2 mg/kg, iv; assay type: ADME, organism-based; details: in vivo
How it was run: (§1)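 Rats dosed with the fumarate salt at 10 mg/kg by oral route and 2 mg/kg intravenously. Plasma concentrations measured over time, and PK parameters derived from them.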

[5] = Tmax in rat at 10 mg/kg, po and 2 mg/kg, iv; assay type: ADME, organism-based; details: in vivo; how it was run: as §1
[6] = AUC (0 to t) in rat at 10 mg/kg, po and 2 mg/kg, iv; assay type: ADME, organism-based; details: plasma; how it was run: as §1
[7] = AUC (infinity) in rat at 10 mg/kg, po and 2 mg/kg, iv; assay type: ADME, organism-based; details: plasma; how it was run: as §1
[8] = Clearance in rat at 2 mg/kg, iv; assay type: ADME, organism-based; parameters: dose 2 mg/kg, route intravenous; details: in vivo; how it was run: as §1
[9] = Oral bioavailability in rat at 10 mg/kg; assay type: ADME, organism-based; details: in vivo; how it was run: as §1
[10] = Half life in rat at 10 mg/kg, po and 2 mg/kg, iv; assay type: ADME, organism-based; details: in vivo; how it was run: as §1
[11] = Volume of distribution at steady state in rat at 10 mg/kg, po and 2 mg/kg, iv; assay type: ADME, organism-based; details: in vivo, read-out: Vdss

SMILES	IC50 [1]	IC50 [2]	other results
CCOCCCC[C@@](O)(c1ccccc1)[C@@H]1CCCN(C(=O)N[C@H](CN)CC2CCCCC2)C1	38 nM	490 nM	–
CNC[C@H](CC1CCCCC1)NC(=O)N1CCC[C@@H]([C@@](O)(CCCCOC)c2cccc(C#N)c2)C1	37 nM	86 nM	–
CNC[C@H](CC1CCCCC1)NC(=O)N1CCC[C@@H]([C@@H](OCCCOC)c2cccc(Cl)c2Cl)C1	609 nM	–	–
COCCCO[C@@H](c1ccccc1)[C@@H]1CCCN(C(=O)N[C@H](CN)CC2CCCCC2)C1	308 nM	–	–
CNC[C@H](CC1CCCCC1)NC(=O)N1CCC[C@@H]([C@@](O)(CCCCOC)c2cccc(Br)c2)C1	0.13 nM	12 nM	–
CNC[C@H](CC1CCCCC1)NC(=O)N1CCC[C@@H]([C@@](O)(CCCCOC)c2ccccc2F)C1	4 nM	61 nM	–
CCOCCCO[C@@H](c1ccccc1)[C@@H]1CCCN(C(=O)N[C@H](CNC)CC2CCCCC2)C1	40 nM	447 nM	–
CCc1cccc([C@](O)(CCCCOC)[C@@H]2CCCN(C(=O)N[C@H](CNC)CC3CCCCC3)C2)c1	9 nM	285 nM	–
CNC[C@H](CC1CCCCC1)NC(=O)N1CCC[C@@H]([C@@](O)(CCCCOC)c2cccc(Cl)c2)C1 [listing 1 of 2 here]	–	–	Activity [3]: Active
CNC[C@H](CC1CCCCC1)NC(=O)N1CCC[C@@H]([C@@](O)(CCCCOC)c2ccccc2)C1.O=C(O)/C=C/C(=O)O	–	–	Cmax [4]: 101 ng/mL; Tmax [5]: 2 h; AUC(0-t) [6]: 547 ng·h/mL; AUC(0-inf) [7]: 689 ng·h/mL; clearance [8]: 66 mL/min/kg; bioavailability [9]: 33.6%
CNC[C@H](CC1CCCCC1)NC(=O)N1CCC[C@@H]([C@@](O)(CCCCOC)c2cccc(Cl)c2F)C1	0.1 nM	27 nM	–
CCOCCCC[C@@](O)(c1ccccc1)[C@@H]1CCCN(C(=O)N[C@H](CNC)CC2CCCCC2)C1	16 nM	162 nM	–
CCNC[C@H](CC1CCCCC1)NC(=O)N1CCC[C@@H]([C@@](O)(CCCCOC)c2cccc(Cl)c2)C1	6 nM	154 nM	–
CCOCCCO[C@@H](c1cccc(Cl)c1)[C@@H]1CCCN(C(=O)N[C@H](CN)CC2CCCCC2)C1	5.5 nM	190 nM	–
CNC[C@H](CC1CCCCC1)NC(=O)N1CCC[C@@H]([C@@](O)(CCCCOC)c2ccccc2)C1	7 nM	64 nM	–
COCCCC[C@@](O)(c1cccc(Cl)c1)[C@@H]1CCCN(C(=O)N[C@H](CNCC(F)(F)F)CC2CCCCC2)C1	46 nM	1400 nM	–
CNC[C@H](CC1CCCCC1)NC(=O)N1CCC[C@@H]([C@@](O)(CCCCO)c2cccc(Cl)c2)C1	21 nM	315 nM	–
CNC[C@H](CC1CCCCC1)NC(=O)N1CCC[C@@H]([C@@](O)(CCCCOC)c2cc(F)cc(Cl)c2)C1	0.9 nM	28 nM	–
CNC[C@H](CC1CCCCC1)NC(=O)N1CCC[C@@H]([C@@](O)(CCCCOC)c2cccc(Cl)c2F)C1.O=C(O)/C=C/C(=O)O	–	–	Cmax [4]: 28 ng/mL; Tmax [5]: 4.3 h; AUC(0-inf) [7]: 254 ng·h/mL; half-life [10]: 480 min; clearance [8]: 30 mL/min/kg; Vd [11]: 16 L/kg; bioavailability [9]: 5.5%
CNC[C@H](CC1CCCCC1)NC(=O)N1CCC[C@@H]([C@@](O)(CCCCOC)c2cccc(F)c2)C1.O=C(O)/C=C/C(=O)O	–	–	Cmax [4]: 83 ng/mL; Tmax [5]: 2.7 h; AUC(0-t) [6]: 433 ng·h/mL; AUC(0-inf) [7]: 510 ng·h/mL; half-life [10]: 576 min; clearance [8]: 59 mL/min/kg; bioavailability [9]: 21.1%
CNC[C@H](CC1CCCCC1)NC(=O)N1CCC[C@@H]([C@@](O)(CCCCOC)c2cccc(C)c2)C1	2.5 nM	67 nM	–

SMILES	IC50 [1]	IC50 [2]	other results
CNC[C@H](CC1CCCCC1)NC(=O)N1CCC[C@@H]([C@@](O)(CCCCOC)c2cccc(OC(F)(F)F)c2)C1	69 nM	–	–
CNC[C@H](CC1CCCCC1)NC(=O)N1CCC[C@@H]([C@@H](OCCCOC)c2cccc(Cl)c2F)C1	39 nM	369 nM	–
CCOCCCO[C@@H](c1cccc(F)c1)[C@@H]1CCCN(C(=O)N[C@H](CNC)CC2CCCCC2)C1	11 nM	84 nM	–
CCOCCCC[C@@](O)(c1ccccc1)[C@@H]1CCCN(C(=O)N[C@H](CNC)CC2CCCCC2)C1.O=C(O)/C=C/C(=O)O	–	–	Cmax [4]: 135 ng/mL; Tmax [5]: 3 h; AUC(0-t) [6]: 745 ng·h/mL; AUC(0-inf) [7]: 833 ng·h/mL; half-life [10]: 522 min; clearance [8]: 79 mL/min/kg; Vd [11]: 55 L/kg; bioavailability [9]: 48.3%
CCOCCCO[C@@H](c1ccccc1)[C@@H]1CCCN(C(=O)N[C@H](CNC)CC2CCCCC2)C1.O=C(O)/C=C/C(=O)O	–	–	Cmax [4]: 91 ng/mL; Tmax [5]: 3 h; AUC(0-inf) [7]: 882 ng·h/mL; clearance [8]: 59 mL/min/kg; Vd [11]: 22 L/kg; bioavailability [9]: 35.8%
CNC[C@H](CC1CCCCC1)NC(=O)N1CCC[C@@H]([C@@H](OCCCOC)c2cccc(F)c2)C1	58 nM	–	–
CNC[C@H](CC1CCCCC1)NC(=O)N1CCC[C@@H]([C@@](O)(CCCCOC)c2ccccc2Cl)C1	7 nM	151 nM	–
COCCCC[C@@](O)(c1ccccc1)[C@@H]1CCCN(C(=O)N[C@H](CN)CC2CCCCC2)C1	21 nM	165 nM	–
CCOCCCO[C@@H](c1cccc(Cl)c1Cl)[C@@H]1CCCN(C(=O)N[C@H](CNC)CC2CCCCC2)C1	125 nM	–	–
CNC[C@H](CC1CCCCC1)NC(=O)N1CCC[C@@H]([C@@](O)(CCCCOC)c2cccc(Cl)c2)C1 [listing 2 of 2 here]	–	13 nM	–
CNC[C@H](CC1CCCCC1)NC(=O)N1CCC[C@@H]([C@@](O)(CCCCOC)c2cc(C)ccc2F)C1	3.5 nM	67 nM	–
CNC[C@H](CC1CCCCC1)NC(=O)N1CCC[C@@H]([C@@H](OCCCO)c2cccc(Cl)c2)C1	764 nM	–	–
CCOCCCO[C@@H](c1cccc(Cl)c1)[C@@H]1CCCN(C(=O)N[C@H](CNC)CC2CCCCC2)C1	4 nM	–	–
CNC[C@H](CC1CCCCC1)NC(=O)N1CCC[C@@H]([C@@](O)(CCCCOC)c2cccc(OC)c2)C1	13 nM	88 nM	–
CNC[C@H](CC1CCCCC1)NC(=O)N1CCC[C@@H]([C@@](O)(CCCCOC)c2cccc(F)c2)C1	3 nM	47 nM	–
CNC[C@H](CC1CCCCC1)NC(=O)N1CCC[C@@H]([C@@](O)(CCCCOC)c2cccc(F)c2F)C1	0.14 nM	20 nM	–
COCCCC[C@@](O)(c1ccccc1)[C@@H]1CCCN(C(=O)N[C@H](CN)CC2CCCCC2)C1.O=C(O)/C=C/C(=O)O	–	–	Cmax [4]: 28 ng/mL; Tmax [5]: 2.3 h; AUC(0-t) [6]: 221 ng·h/mL; AUC(0-inf) [7]: 192 ng·h/mL; half-life [10]: 306 min; clearance [8]: 46 mL/min/kg; Vd [11]: 56 L/kg; bioavailability [9]: 7.5%
COCCCOc1cc(C[C@@H](C[C@H](N)[C@@H](O)C[C@H](C(=O)NCC(C)(C)C(N)=O)C(C)C)C(C)C)ccc1OC.COCCCOc1cc(C[C@@H](C[C@H](N)[C@@H](O)C[C@H](C(=O)NCC(C)(C)C(N)=O)C(C)C)C(C)C)ccc1OC.O=C(O)/C=C/C(=O)O [ALISKIREN FUMARATE]	–	–	Cmax [4]: 4 ng/mL; Tmax [5]: 0.1 h; AUC(0-inf) [7]: 31 ng·h/mL; clearance [8]: 55 mL/min/kg; bioavailability [9]: 1.2%
CNC[C@H](CC1CCCCC1)NC(=O)N1CCC[C@@H]([C@@](O)(CCCCOC)c2cccc(C(F)(F)F)c2)C1	7 nM	389 nM	–
CCOCCCO[C@@H](c1ccccc1)[C@@H]1CCCN(C(=O)N[C@H](CN)CC2CCCCC2)C1	55 nM	–	–
